≈ marks a conversion by molar mass, not a printed value. Calls of active or inactive are those of the source. No cut-off for these calls is given here.
Columns and labels:
Bacillus subtilis = assay: Antimicrobial activity against Bacillus subtilis ATCC 6633 by broth dilution technique; format: functional
How it was run: (§1)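 Broth dilution in Mueller Hinton Broth. Compounds are dissolved in DMSO (never above 1% v/v final) and serially diluted. MIC is the lowest concentration giving complete growth inhibition.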

Priestia megaterium = assay: Antimicrobial activity against Bacillus megaterium by broth dilution technique; format: functional; how it was run: as §1
Micrococcus luteus = assay: Antimicrobial activity against Sarcina lutea by broth dilution technique; format: functional; how it was run: as §1
Staphylococcus aureus [1] = assay: Antimicrobial activity against Staphylococcus aureus ATCC 25923 by broth dilution technique; format: functional; how it was run: as §1
Staphylococcus aureus [2] = assay: Antimicrobial activity against penicillin-resistant Staphylococcus aureus by broth dilution technique; format: functional
How it was run: (§2)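 Broth dilution in Mueller Hinton Broth with compounds predissolved in DMSO (at most 1% v/v). Final concentrations ranged from 100 to 0.0015, and the inoculum was 5.10⁴ bacteria/mL. Plates were incubated at 37 °C for 24 h. MIC was taken as the lowest concentration giving complete growth inhibition.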

[3] = system: Staphylococcus epidermidis; assay: Antimicrobial activity against penicillin-resistant Staphylococcus epidermidis by broth dilution technique; format: functional; how it was run: as §2
[4] = system: Staphylococcus haemolyticus; assay: Antimicrobial activity against Staphylococcus haemolyticus by broth dilution technique; format: functional; how it was run: as §1
Streptococcus agalactiae = assay: Antimicrobial activity against Streptococcus agalactiae by broth dilution technique; format: functional; how it was run: as §1
Enterococcus faecalis = assay: Antimicrobial activity against Streptococcus faecalis by broth dilution technique; format: functional; how it was run: as §1
Enterococcus faecium = assay: Antimicrobial activity against Streptococcus faecium by broth dilution technique; format: functional; how it was run: as §1
Streptococcus pyogenes = assay: Antimicrobial activity against Streptococcus pyogenes by broth dilution technique; format: functional
How it was run: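 Tryptose Phosphate Broth dilution. Compounds are dissolved in DMSO, with DMSO at most 1% v/v final. MIC is taken as the lowest concentration with complete growth inhibition.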

Haemophilus influenzae = assay: Antimicrobial activity against Haemophilus influenzae by broth dilution technique; format: functional
How it was run: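 Haemophilus Test Medium broth dilution. Compounds in DMSO are added to final dilutions, with DMSO at most 1% v/v. MIC is the lowest concentration completely inhibiting growth.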

Bacillus thuringiensis = assay: Antimicrobial activity against Bacillus thuringiensis var. kurstaki BGSC 4D1 by broth dilution technique; format: functional; conditions: serovar kurstaki; how it was run: as §1
Saccharomyces cerevisiae [5] = assay: Antimicrobial activity against Saccharomyces cerevisiae ATCC 9763 by broth dilution technique; format: functional
How it was run: (§3)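 Fungi are tested by Sabouraud Liquid Medium dilution. Compounds are in DMSO, with DMSO at most 1% v/v final. Inoculum is 1×10³ fungi/mL, incubated 48 h at 30 °C. MIC is the lowest concentration completely inhibiting growth. For MFC, 100 µL of clear mixtures is subcultured into 1 mL fresh medium and read after 48 h at 30 °C.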

Aspergillus niger [6] = assay: Antimicrobial activity against Aspergillus niger ATCC 6275 by broth dilution technique; format: functional; how it was run: as §3
Candida tropicalis [7] = assay: Antimicrobial activity against Candida tropicalis ATCC 1369 by broth dilution technique; format: functional; how it was run: as §3
[8] = system: Staphylococcus epidermidis; assay: Antimicrobial activity against Staphylococcus epidermidis ATCC 12228 by broth dilution technique
Escherichia coli = assay: Antimicrobial activity against Escherichia coli SPA27 upto 100 ug/ml by broth dilution technique; format: functional, organism-based; how it was run: as §1
Candida tropicalis [9] = assay: Antimicrobial activity against Candida tropicalis ATCC 1369 upto 100 ug/ml by broth dilution technique; format: functional, organism-based; how it was run: as §3
Aspergillus niger [10] = assay: Antimicrobial activity against Aspergillus niger ATCC 6275 upto 100 ug/ml by broth dilution technique; format: functional, organism-based; how it was run: as §3
Saccharomyces cerevisiae [11] = assay: Antimicrobial activity against Saccharomyces cerevisiae ATCC 9763 upto 100 ug/ml by broth dilution technique; format: functional, organism-based; how it was run: as §3

Compound	MIC (Bacillus subtilis) [µg/mL]	MIC (Priestia megaterium) [µg/mL]	MIC (Micrococcus luteus) [µg/mL]	MIC (Staphylococcus aureus [1]) [µg/mL]	MIC (Staphylococcus aureus [2]) [µg/mL]	MIC [3] [µg/mL]	MIC [4] [µg/mL]	MIC (Streptococcus agalactiae) [µg/mL]	MIC (Enterococcus faecalis) [µg/mL]	MIC (Enterococcus faecium) [µg/mL]	MIC (Streptococcus pyogenes) [µg/mL]	MIC (Haemophilus influenzae) [µg/mL]	MIC (Bacillus thuringiensis) [µg/mL]	MIC [8] [µg/mL]	Activity (Escherichia coli)	Activity (Candida tropicalis [9])	Activity (Aspergillus niger [10])	Activity (Saccharomyces cerevisiae [11])	other results
O=C1CS/C(=N/c2nc3ccccc3s2)N1	12 (≈ 48.1 µM)	25 (≈ 100 µM)	50 (≈ 201 µM)	25 (≈ 100 µM)	25 (≈ 100 µM)	100 (≈ 401 µM)	50 (≈ 201 µM)	> 100	> 100	> 100	> 100	0.7 (≈ 2.81 µM)	25 (≈ 100 µM)	100 (≈ 401 µM)					MIC (Saccharomyces cerevisiae [5]): 50 µg/mL (≈ 201 µM); MIC (Aspergillus niger [6]): 25 µg/mL (≈ 100 µM); MIC (Candida tropicalis [7]): 50 µg/mL (≈ 201 µM)
CC1(C)S[C@@H]2[C@H](NC(=O)[C@H](N)c3ccccc3)C(=O)N2[C@H]1C(=O)O [AMPICILLIN]	0.007 (≈ 0.02 µM)	0.07 (≈ 0.2 µM)	0.0015 (≈ 0.00429 µM)	0.07 (≈ 0.2 µM)	25 (≈ 71.5 µM)	25 (≈ 71.5 µM)	0.03 (≈ 0.0859 µM)	0.03 (≈ 0.0859 µM)	0.7 (≈ 2 µM)	100 (≈ 286 µM)	0.007 (≈ 0.02 µM)	0.07 (≈ 0.2 µM)	50 (≈ 143 µM)	3 (≈ 8.59 µM)	inactive	inactive	inactive	inactive	
O=C1N/C(=N\c2nc3ccccc3s2)S/C1=C\c1ccc(Cl)cc1	12 (≈ 32.3 µM)	12 (≈ 32.3 µM)	12 (≈ 32.3 µM)	> 100	> 100	12 (≈ 32.3 µM)	100 (≈ 269 µM)	> 100	100 (≈ 269 µM)	> 100	> 100	> 100	6 (≈ 16.1 µM)	12 (≈ 32.3 µM)	inactive	inactive	inactive	inactive	
O=C1N/C(=N\c2nc3ccccc3s2)S/C1=C\c1cccc([N+](=O)[O-])c1	12 (≈ 31.4 µM)	12 (≈ 31.4 µM)	6 (≈ 15.7 µM)	6 (≈ 15.7 µM)	6 (≈ 15.7 µM)	6 (≈ 15.7 µM)	> 100	> 100	> 100	> 100	> 100	> 100	6 (≈ 15.7 µM)	6 (≈ 15.7 µM)	inactive	inactive	inactive	inactive	
O=C1CS/C(=N\c2nsc3ccccc23)N1	50 (≈ 201 µM)	100 (≈ 401 µM)	> 100	> 100	> 100	> 100	> 100	> 100	> 100	> 100	> 100	3 (≈ 12 µM)	> 100	> 100	inactive	inactive	inactive	inactive	
COc1ccc(/C=C2\S/C(=N/c3nccs3)NC2=O)cc1	1.5 (≈ 4.73 µM)	1.5 (≈ 4.73 µM)	6 (≈ 18.9 µM)	12 (≈ 37.8 µM)	3 (≈ 9.45 µM)	12 (≈ 37.8 µM)	12 (≈ 37.8 µM)	3 (≈ 9.45 µM)	> 100	> 100	12 (≈ 37.8 µM)	0.3 (≈ 0.945 µM)	3 (≈ 9.45 µM)	6 (≈ 18.9 µM)	inactive	inactive	inactive	inactive	
O=C1N/C(=N\c2nc3ccccc3s2)S/C1=C\c1cccc(Cl)c1	12 (≈ 32.3 µM)	12 (≈ 32.3 µM)	12 (≈ 32.3 µM)	25 (≈ 67.2 µM)	25 (≈ 67.2 µM)	12 (≈ 32.3 µM)	> 100	> 100	> 100	> 100	> 100	> 100	6 (≈ 16.1 µM)	6 (≈ 16.1 µM)	inactive	inactive	inactive	inactive	
O=C1N/C(=N/c2nsc3ccccc23)S/C1=C\c1ccc(Cl)cc1	3 (≈ 8.07 µM)	0.7 (≈ 1.88 µM)	> 100	> 100	> 100	> 100	> 100	50 (≈ 134 µM)	> 100	> 100	> 100	> 100	6 (≈ 16.1 µM)	> 100	inactive	inactive	inactive	inactive	
